Screening results from PubChem.
Hits are enriched below; roughly 3.8% of the tested compounds scored in any of these assays.
hERG protect – hERG (human) protection from proarrhythmic block. CHO-hERG, FluxOR thallium flux, dofetilide IC70 present. activation (rescue from dofetilide block), less the hit threshold, % at 10 µM. 310,000 tested, 0.51% active;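 active = activation above the mean of controls blocked by dofetilide plus 5 SD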;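 also: thallium influx through hERG after potassium depolarization seen as dye fluorescence rise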
KCNQ1 pot – potentiators or activators of human KCNQ1 potassium channel | B-score at 10 µM | CHO-K1 KCNQ1, thallium flux FluxOR fluorescence; hits give high values | 310,000 tested, 0.35% active | P51787;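 active = fluorescence ratio B-score, a plate-corrected score, at least three library SD, with initial intensity B-score within 5 SD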
Target sequence (P51787 whole entry, looked up): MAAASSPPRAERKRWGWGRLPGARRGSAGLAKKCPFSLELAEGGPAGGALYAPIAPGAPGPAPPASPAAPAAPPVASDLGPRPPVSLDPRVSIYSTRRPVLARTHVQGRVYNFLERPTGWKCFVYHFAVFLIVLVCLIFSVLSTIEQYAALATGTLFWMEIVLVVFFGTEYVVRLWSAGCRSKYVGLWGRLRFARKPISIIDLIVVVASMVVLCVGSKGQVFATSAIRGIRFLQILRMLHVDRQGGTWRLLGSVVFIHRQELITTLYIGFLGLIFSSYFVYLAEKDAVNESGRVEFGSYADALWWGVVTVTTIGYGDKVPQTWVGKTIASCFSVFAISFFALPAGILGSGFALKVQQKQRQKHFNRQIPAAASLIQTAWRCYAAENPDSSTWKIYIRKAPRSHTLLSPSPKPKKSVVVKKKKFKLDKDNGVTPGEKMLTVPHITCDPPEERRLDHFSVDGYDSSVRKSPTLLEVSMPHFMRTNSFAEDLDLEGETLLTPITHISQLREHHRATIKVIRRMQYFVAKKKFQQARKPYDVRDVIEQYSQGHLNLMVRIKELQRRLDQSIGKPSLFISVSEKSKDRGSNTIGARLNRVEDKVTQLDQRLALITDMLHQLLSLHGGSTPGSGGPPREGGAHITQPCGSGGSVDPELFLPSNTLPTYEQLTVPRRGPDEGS
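Test system: CHO-K1 cells stably expressing KCNQ1 / Medium: assay buffer / Also added: depolarizing K+/Tl+ stimulus, K2SO4 and Tl2SO4 each 12.5 mM in 5x stock / Incubation: 90 min dye loading and 20 min compound exposure, both at room temperature / Signal: thallium influx via FluxOR fluorescence, kinetic imaging / Evaluation: B score of baseline-normalized fluorescence ratio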
KCNQ1 block – human KCNQ1 channel inhibition | P51787 | CHO-K1 KCNQ1, FluxOR thallium flux fluorescence; hits give high values | B-score at 10 µM | 310,000 tested, 1.3% active;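 active = compounds whose thallium flux B-score, printed positive for inhibition, exceeds three library SD while starting fluorescence stays within three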;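 also: channel opened by potassium depolarization with thallium stimulus after 20 min compound exposure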
Kir21 block – blocks the mouse Kir2.1 inward-rectifier potassium channel | P35561 | HEK293-Kir2.1, FluxOR thallium flux fluorescence; hits give low values | B-score at 10 µM | 310,000 tested, 0.85% active | AID 1672;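 active = fluorescence ratio B-score at or below minus 3 SD of library scores, with starting-brightness B-score within 2 SD, cut at about -4.2 in these data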;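 also: channel flux triggered by added potassium and thallium sulfate stimulus; B-score of peak minus minimum fluorescence over baseline after thallium stimulus; more negative B-score means stronger Kir2.1 block with less thallium influx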
KCNK3 inh – human KCNK3 channel inhibition, primary screen. 340,000 tested, 0.84% active. B-score at 10 µM. O14649. CHO-KCNK3 thallium flux, FluxOR fluorescence; hits give low values;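 active = B-score under library mean minus 4 SD, starting fluorescence ratio at most library mean plus 5 SD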;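 also: more negative B-score means stronger inhibition of thallium flux through KCNK3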
KCNK9 inh – human KCNK9 channel inhibition; Q9NPC2; HEK293 KCNK9, FluxOR thallium flux fluorescence; hits give low values; B-score at 10 µM; 310,000 tested, 1.2% active;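 active = ratio B-score over 3 SD below the library mean, with starting fluorescence within 5 SD of its mean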;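 also: negative B-score means less thallium flux so channel inhibition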
KCNK9 inh conf – human KCNK9 inhibitor confirmation; AID 492992; HEK293 KCNK9 cells, FluxOR thallium flux fluorescence; inhibition, % at 10 µM; shares compounds with KCNK9 inh; 4,900 tested, 43% active;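 active = thallium signal inhibited by more than 5 SD of the compound-free buffer control wells, on both duplicate plates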;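 also: 0% = assay buffer control wells without compound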
Kir21 sel – mouse Kir2.1 off-target activity of KCNK9 modulators | Kir2.1 cells, FluxOR thallium flux fluorescence | AID 492993 | shares compounds with KCNK9 inh | 4,900 tested, 4% active | inhibition, % at 10 µM;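 active = thallium signal drop more than 5 SD beyond the mean of the no-compound control wells, seen in both duplicate plates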;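 also: signal is fluorescence rise after thallium addition divided by baseline fluorescence; plate controls were assay buffer only for no effect and full block by chlorpromazine control for full effect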
KCNK9 uninduced – second check of KCNK9 modulator effects in non-induced HEK293 cells | 4,900 tested, 40% active | inhibition, % at 10 µM | FluxOR thallium flux | AID 492997 | shares compounds with KCNK9 inh;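 active = thallium signal drop beyond 5 SD of the untreated control mean, on both duplicate plates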;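 also: plate controls were buffer only IC0 wells for no effect and SID17386958 at its maximal inhibitory level for full effect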
The depositor's hits bear a star; i = inactive; nt = no result given.

SMILES | hERG protect | KCNQ1 pot | KCNQ1 block | Kir21 block | KCNK3 inh | KCNK9 inh | KCNK9 inh conf | Kir21 sel | KCNK9 uninduced
N#Cc1cc(N)ccc1Sc1ccc(Cl)cc1 | -6 | i | i | 0.18 | i | -8.5* | 38%* | i | 32%*
O=C(CCc1ccc(Oc2cc([N+](=O)[O-])cc([N+](=O)[O-])c2)cc1)N1CCCCCC1 | -7 | i | i | 0.02 | i | -10* | 46%* | i | i
CC(=O)Nc1ccccc1C(=O)N1CCN(Cc2ccc3c(c2)OCO3)CC1 | -8 | i | i | 0.31 | i | i | nt | nt | nt
CN(Cc1c(F)cccc1Cl)C(=O)CNC(=O)c1sc2ccccc2c1Cl | -9 | i | i | 2 | i | i | nt | nt | nt
O=C(Nc1ccc(F)cc1F)Nc1sccc1-c1nc2ccccc2s1 | -12 | i | i | 0.55 | i | -11* | 50%* | i | 26%*
Cn1nccc1C(=O)OCC(=O)Nc1cccc(Cl)c1 | nt | nt | nt | nt | i | nt | nt | nt | nt
CCn1c(=O)c([N+](=O)[O-])c(N2CCN(Cc3ccc4c(c3)OCO4)CC2)c2ccccc21 | -2 | i | i | -0.19 | i | i | nt | nt | nt
CCOC(=O)C1=C(C)N(CCC(=O)O)C(=O)NC1c1ccccc1Cl (centres undefined) | -5 | i | i | -0.11 | i | i | nt | nt | nt
CC1=NNC(=O)/C1=C\c1cn(-c2ccccc2)nc1-c1ccccc1 | -20 | i | i | -0.07 | i | i | i | i | i
CCOC(=O)c1nn(-c2ccccc2)c(C#N)c1NC(=O)c1nn(CC)cc1Br | -5 | i | i | -0.02 | i | i | nt | nt | nt
Cc1[nH]c2ccccc2c1CCN(Cc1cccs1)C(=S)Nc1ccccc1 | -8 | i | i | -0.02 | i | -8.2* | 34%* | i | 31%*
O=C(Nc1cccc(Cl)c1N1CCCC1)c1ccco1 | -8 | i | i | 0 | i | -9.9* | i | i | 29%*
CN(C)S(=O)(=O)N1CCN(CC(=O)Nc2ccc(F)cc2)CC1 | -9 | i | i | -0.07 | i | i | nt | nt | nt
O=C(NCC1(c2ccccc2)CCOCC1)c1cccs1 | -8 | i | i | 1.6 | i | i | nt | nt | nt
COc1cc(C2Sc3ccccc3NC3=C2C(=O)OC3)cc(OC)c1OC (centres undefined) | -14 | i | i | 1.4 | i | i | nt | nt | nt
COC(=O)c1sccc1NC(=O)c1ccccc1C(=O)O | -8 | i | i | -0.1 | i | i | nt | nt | nt
COc1ccccc1N1CCN(C2CCCN(S(=O)(=O)c3cccc(Cl)c3)C2)CC1 (centres undefined) | -12 | i | i | 1.6 | i | i | i | i | i
CC1CCN(c2ccccc2NC(=S)NC(=O)C(C)(C)C)CC1 | -8 | i | i | 0.1 | i | -10* | 42%* | i | 33%*
CCn1c(SC)nnc1-c1sc2cc(Cl)ccc2c1Cl | -12 | i | i | 1.5 | i | -11* | 60%* | i | 36%*
Cc1ccccc1OCC(=O)NCCNC(=O)c1ccccn1 | -6 | i | i | -0.73 | i | i | nt | nt | nt
COc1ccc(C(C)=O)cc1CSc1ccc2c(c1)OCCO2 | -10 | i | i | -2.6 | i | i | i | i | i
O=C(O)Cc1cccc(=O)c(O)c1C(=O)O | nt | nt | nt | nt | i | nt | nt | nt | nt
CCOC(=O)CSc1nc2c(sc(=S)n2-c2ccccc2OC)c(=O)n1Cc1ccco1 | -11 | i | i | 1.2 | i | -9.1* | i | i | 36%*
COc1ccc(C(=O)Oc2ccc3ccc(=O)oc3c2)cc1 | -3 | i | i | 1.1 | i | -13* | 64%* | i | 27%*
Cn1c(Sc2ccc(Cl)cc2)c(C=O)c2ccccc21 | -7 | i | 7* | -0.36 | i | -8.2* | 57%* | i | 46%*
SMILES | hERG protect | KCNQ1 pot | KCNQ1 block | Kir21 block | KCNK3 inh | KCNK9 inh | KCNK9 inh conf | Kir21 sel | KCNK9 uninduced
O=C(Nc1ccc(F)cc1)NC1CCCCCCC1 | -7 | i | i | -0.18 | i | i | nt | nt | nt
COc1ccc(C(=O)C(C)OC(=O)CCN2C(=O)C3CC=CCC3C2=O)cc1 (centres undefined) | nt | nt | nt | nt | i | nt | nt | nt | nt
CCCCCCn1c(N2CCN(c3ccccc3)CC2)nc2c1c(=O)n(C)c(=O)n2C | -23 | i | i | 2.5 | i | -8.5* | 43%* | i | 40%*
COc1ccc(NC(=O)c2ccc(-c3ccc(C)c4ccccc34)o2)cc1 | -8 | i | i | 0.9 | i | i | nt | nt | nt
Cc1ccc(Cc2nnc3n(-c4cccc(C)c4)nc(C(=O)c4ccccc4)n3c2=O)cc1 | -10 | i | i | 0.16 | i | i | i | i | i
c1ccc(CCNCCOc2ccccc2)cc1 | -8 | i | i | -1.1 | i | i | nt | nt | nt
CSc1ccc(C(=O)C2CCCN(Cc3cccn3-c3cccnc3)C2)cc1 (centres undefined) | -1 | i | i | -3.3 | i | i | i | i | i
Cc1cc(C)c(C(=O)COC(=O)C2CCN(c3ccc(C(F)(F)F)cn3)CC2)cc1C | -13 | i | 7* | 0.49 | i | i | i | i | i
Brc1ccc(N=Nc2ccc3ccccc3n2)cc1 | -7 | i | i | -0.12 | i | -10* | 42%* | i | 82%*
CCC(=O)Nc1ccc(NC(=O)CSc2nnnn2Cc2ccccc2)cc1C | -7 | i | i | 0.03 | i | i | nt | nt | nt
Cc1c(C(=O)NNC(=S)Nc2ccc(S(N)(=O)=O)cc2)oc2ccccc12 | -7 | i | i | 1.6 | i | i | nt | nt | nt
Cc1oc(=O)c(NC(=O)c2cccc(Cl)c2)cc1C(=O)c1ccccc1 | -11 | i | i | -0.75 | i | i | i | i | i
CCCN1C(=O)SC(CC(=O)Nc2cccc3ccccc23)C1=O (centres undefined) | -3 | i | i | 2 | i | i | nt | nt | nt
